Consider one compound from ChEMBL document CHEMBL3865807, “Syntheses and photodynamic activity of some glucose-conjugated BODIPY dyes” (Eur J Med Chem, 2016).

Active and inactive are the calls of the source. The calls are words filed in the database; no cut-off is given here.

Data set [1] in a line: Induction of apoptosis in human A549 cells assessed as caspase 3 activation at 2.5 uM preincubated measured after 24 hrs under dark condition by immunoblot analysis. To be noted: a549, 24 h. Type of data set: cell-based. Background: Immunoblotting shows a protein as a band on a membrane.
The nature of data set [2]: Photocytotoxicity against human A549 cells assessed as decrease in cell viability preincubated for 1 hr followed by 0.77 mW/cm2 white light irradiation for 80 mins measured after 24 hrs by MTT assay. The following applies: A549, light or radiation study. Type of data set: functional, cell-based. The method, boiled down:
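IC50 from MTT: A549 cells (1×10^4/well) given graded compound concentrations 1 h in serum-free DMEM (vehicle ≤0.1% DMSO), washed, photo-exposed 80 min at 0.77 mW/cm², regular medium 24 h; MTT 0.5 mg/mL 6 h, A550; viability relative to vehicle control; four replicates, three experiments, mean ± SEM.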

Data set [3] has as its system A549. The data set can be described thus: Induction of apoptosis in human A549 cells assessed as accumulation at subG1 phase at 5 to 50 uM preincubated for 1 hr followed by 0.77 mW/cm2 white light irradiation for 80 mins measured after 24 hrs by propidium iodide staining based flow cytometry relative to control. Type of data set: functional. In a few lines: (§1)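 Cells exposed 1 h to compound (5-50 µM; vehicle 0.1% DMSO), washed, then irradiated (0.77 mW/cm²) for 0, 30 or 80 min; after serum addition kept 24 h. PI/RNase A staining in hypotonic 0.1% citrate-0.1% Triton X-100, 30 min, 37 °C; sub-G1 peak by flow cytometry, debris gated out, ≥2×10^4 cells; five replicates, mean ± SEM.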
Background: Flow cytometry measures light scatter and fluorescence of single cells or particles in a stream.

Data set [4] can be described thus: Drug uptake in human A549 cells assessed as mean fluorescence intensity at 2.5 uM after 16 hrs by flow cytometry (reference value: 5.4 +/- 1.5). Type of data set: ADME, cell-based. The following applies: a549, 16 h.
A short description of data set [5]: Induction of apoptosis in human A549 cells assessed as accumulation at subG1 phase up to 50 uM measured after 24 hrs under dark condition by propidium iodide staining based flow cytometry. Type of data set: cell-based. The following applies: a549, 24 h. The method, boiled down: as §1
A short description of data set [6]: Drug uptake in human L-132 cells assessed as mean fluorescence intensity at 2.5 uM after 8 hrs by flow cytometry (reference value: 4.6 +/- 1.2). The following applies: l132, 8 h. Type of data set: ADME, cell-based.
For data set [7], the species on record is Bos taurus. The data set can be described thus: Binding affinity to calf thymus duplex DNA assessed as decrease in intensities of maximum absorption at 50 uM by spectrophotometric titration analysis.
For data set [8], the system named is A549. The data set can be described thus: Induction of apoptosis in human A549 cells assessed as pro-caspase 3 level at 2.5 uM preincubated for 1 hr followed by 0.77 mW/cm2 white light irradiation for 80 mins measured after 4 hrs by immunoblot analysis relative to control. Type of data set: functional. In a few lines:
(§2)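 Whole-cell extracts from A549 cells (1×10^6) treated with 0 or 2.5 µM compound, photo-exposed 80 min, lysed in Tris pH 7.4/NaCl/EDTA/Triton with protease inhibitors; 30 µg protein on 12% SDS-PAGE, nitrocellulose, milk block, caspase-3 antibody overnight 4 °C, HRP secondary, chemiluminescence; band ratio to normal control (=1) after loading-control normalisation.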

Data set [9] is described as follows: Cell cycle arrest in human A549 cells assessed as accumulation at subG1 phase at 2.5 uM preincubated for 1 hr followed by 0.77 mW/cm2 white light irradiation for 80 mins measured after 24 hrs in presence of 50 uM of beta-carotene by propidium iodide staining based flow cytometry (reference value: 8.2 +/- 1.1%). Type of data set: functional.
The nature of data set [10]: Photocytotoxicity against human WI38 cells at 50 uM using 0.77 mW/cm2 white light irradiation by MTT assay. Type of data set: toxicity, cell-based. To be noted: wi-38, 50 µM.
For data set [11], the system named is A549. The data set can be described thus: Induction of apoptosis in human A549 cells assessed as pro-caspase 3 level at 2.5 uM preincubated for 1 hr followed by 0.77 mW/cm2 white light irradiation for 80 mins measured after 8 hrs by immunoblot analysis relative to control. Type of data set: functional. The method, boiled down: as §2
For data set [12], the system named is A549. The data set can be described thus: Induction of apoptosis in human A549 cells assessed as increase in caspase 8 activity at 2.5 uM preincubated for 1 hr followed by 0.77 mW/cm2 white light irradiation for 80 mins measured after 16 hrs by fluorimetric method relative to control. Type of data set: functional. The method, boiled down: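 A549 cells (1×10^6) given compound 2.5 µM for 1 h, then light 80 min; caspase activities measured at 16 h in whole-cell extracts with kits, colorimetric for caspase-3 and fluorimetric for caspase-8; untreated photo-exposed cells as control; five replicates, mean ± SEM.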

Data set [13] can be described thus: Cytotoxicity against human L-132 cells assessed as reduction in cell viability at 50 uM under dark condition by MTT assay. Type of data set: toxicity, cell-based. To be noted: l132, 50 µM. A general note: Tetrazolium assays rely on reduction of a dye to a coloured formazan, in cell work by metabolically active cells.
Data set [14] is filed under the species Bos taurus. The data set can be described thus: Binding affinity to calf thymus duplex DNA assessed as decrease in intensities of maximum absorption at 50 uM by spectrophotometric titration analysis.
Data set [15] in a line: Cell cycle arrest in human A549 cells assessed as accumulation at subG1 phase at 2.5 uM preincubated for 1 hr followed by 0.77 mW/cm2 white light irradiation for 80 mins measured after 24 hrs by propidium iodide staining based flow cytometry (reference value: 8.2 +/- 1.1%). Type of data set: functional.
Data set [16] in a line: Cytotoxicity against human A549 cells assessed as decrease in cell viability up to 200 uM after 48 hrs under dark condition by MTT assay. The following applies: a549, 48 h. Type of data set: toxicity, cell-based. In a few lines:
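Dark toxicity: A549 cells treated as in the MTT protocol (1 h compound exposure, serum-free medium, washed) with no light, then assessed at 48 h by MTT (0.5 mg/mL, 6 h, formazan in HCl/SDS, A550).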

A short description of data set [17]: Drug uptake in human L-132 cells assessed as mean fluorescence intensity at 2.5 uM after 4 hrs by flow cytometry (reference value: 4.6 +/- 1.2). Type of data set: ADME, cell-based. To be noted: l132, 4 h.
Data set [18] has as its system A549. The data set can be described thus: Induction of morphological changes in human A549 cells assessed as irregular disruptions in optical diffraction halo preincubated for 1 hr followed by 0.77 mW/cm2 white light irradiation for 80 mins measured after 24 hrs by phase contrast microscopy. Type of data set: functional, cell-based. In a few lines: (§3)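 A549 cells (1×10^5/well) on coverslips given vehicle (0.1% DMSO) or compound (0.625, 1.25, 2.5 µM) for 1 h, then irradiated 80 min (0.77 mW/cm²); kept 24 h in regular medium and examined unstained by phase-contrast microscopy (40× objective); representative fields imaged; experiments done three times.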

A short description of data set [19]: Drug uptake in cytoplasm of human A549 cells at 1 uM after 0.25 to 3 hrs by Hoechst 33342 staining based fluorescence microscopy. Type of data set: ADME, cell-based. To be noted: a549, 1 µM. The method, boiled down:
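A549 cells on coverslips loaded with dyes (1 µM) for 0.25, 0.5, 1, 2 or 3 h at 37 °C, washed, counterstained with Hoechst 33342 (10 µM), mounted in 70% glycerol; red dye and blue nuclear fluorescence imaged by fluorescence microscopy (40×) and overlaid.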

In data set [20] the test system is A549. Kind of data set: Induction of apoptosis in human A549 cells assessed as decrease in pro-caspase 3 level at 2.5 uM preincubated for 1 hr followed by in 0.77 mW/cm2 white light irradiation for 80 mins by immunoblot analysis. Type of data set: functional, cell-based. To be noted: TDE = time-dependent effect. In a few lines:
as §2

Data set [21] deals with A549. The data set can be described thus: Induction of morphological changes in human A549 cells assessed as cells with blebbing membranes up to 2.5 uM preincubated for 1 hr followed by 0.77 mW/cm2 white light irradiation for 80 mins measured after 24 hrs by phase contrast microscopy. Type of data set: functional, cell-based. The method, boiled down: as §3

As for `CCC1=C(C)C2=C(C)c3c(C)c(CC)c(C)n3[B-](F)(F)[N+]2=C1/C=C/c1ccc(O[C@H]2O[C@H](CO)[C@@H](O)[C@H](O)[C@H]2O)cc1`, the Activity result in [1] is “Non-Toxic”; in data set [5] it was “Non-Toxic”; in data set [9] it was 51.8%; in [10] it was 5 to 7%; in data set [13], “Non-Toxic”; in data set [15], 68.8%. In addition, the Activity entry in data set [16] was “Non-Toxic”; in the data set on A549 [18], “Dose-dependent effect”; in the data set on A549 [20], “Tde”. Besides, the IC50 – broadly, the midpoint of a concentration-inhibition curve – in data set [2] came out at 2700 nM. Moreover, the “fold change (FC)” value is 5 - 6 with A549 [3], 0.8 in the data set on A549 [8], 0.8 in the data set with A549 [11] and 6.2 in the data set with A549 [12]. Further, the Flu intensity is 41.6 to 52.5 in data set [4], 49.5 in data set [6] and 56.8 in [17]. Besides, the result in the data set filed under Bos taurus [7], in the data set listed under Bos taurus [14] and with A549 [21] was Active. For the same compound, in data set [19], the Drug uptake result is “Active”.
